Measurements published in ChEMBL document CHEMBL1157589, “Antifungal 3,5-disubstituted furanones: From 5-acyloxymethyl to 5-alkylidene derivatives” (Bioorg Med Chem, 2010).
In brackets after ≈: the same amount, converted by molar mass. Activity calls are given as the source filed them. The rule behind the calls is not given here.

Legend:
Candida albicans [1] = assay: Antifungal activity against Candida albicans ATCC 44859 after 48 hrs by microdilution method; type: functional; settings: ATCC 44859, 48 h
Outline: (§1)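 Yeasts held on Sabouraud dextrose agar. MIC by NCCLS M27-A broth microdilution in RPMI 1640 with L-glutamine, buffered with 0.165 M MOPS to pH 7.0. Compounds in DMSO (≤2% final), twofold dilutions 500–0.48. Final inoculum 5 × 10³ ± 0.2 cfu mL⁻¹. Incubated at 35 °C; absorbance at 540 nm read at 24 and 48 h. MIC is 80% growth inhibition versus control; run twice in duplicate.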

Candida albicans [2] = assay: Antifungal activity against Candida albicans ATCC 90028 after 24 hrs by microdilution method; type: functional; settings: ATCC 90028, 24 h; outline: as §1
Candida albicans [3] = assay: Antifungal activity against Candida albicans ATCC 90028 after 48 hrs by microdilution method; type: functional; settings: ATCC 90028, 48 h; outline: as §1
Candida parapsilosis [4] = assay: Antifungal activity against Candida parapsilosis ATCC 22019 after 24 hrs by microdilution method; type: functional; settings: Lodderomyces parapsilosis, ATCC 22019, 24 h; outline: as §1
Candida parapsilosis [5] = assay: Antifungal activity against Candida parapsilosis ATCC 22019 after 48 hrs by microdilution method; type: functional; settings: Lodderomyces parapsilosis, ATCC 22019, 48 h; outline: as §1
Pichia kudriavzevii [6] = assay: Antifungal activity against Candida krusei ATCC 6258 after 24 hrs by microdilution method; type: functional; settings: ATCC 6258, 24 h; outline: as §1
Pichia kudriavzevii [7] = assay: Antifungal activity against Candida krusei ATCC 6258 after 48 hrs by microdilution method; type: functional; settings: ATCC 6258, 48 h; outline: as §1
Pichia kudriavzevii [8] = assay: Antifungal activity against Candida krusei E28 after 24 hrs by microdilution method; type: functional; settings: E28, 24 h; outline: as §1
Pichia kudriavzevii [9] = assay: Antifungal activity against Candida krusei E28 after 48 hrs by microdilution method; type: functional; settings: E28, 48 h; outline: as §1
Candida tropicalis [10] = assay: Antifungal activity against Candida tropicalis 156 after 24 hrs by microdilution method; type: functional; settings: Candida tropicalis, 156, 24 h; outline: as §1
Candida tropicalis [11] = assay: Antifungal activity against Candida tropicalis 156 after 48 hrs by microdilution method; type: functional; settings: Candida tropicalis, 156, 48 h; outline: as §1
Nakaseomyces glabratus [12] = assay: Antifungal activity against Candida glabrata 20/I after 24 hrs by microdilution method; type: functional; outline: as §1
Nakaseomyces glabratus [13] = assay: Antifungal activity against Candida glabrata 20/I after 48 hrs by microdilution method; type: functional; outline: as §1
Clavispora lusitaniae [14] = assay: Antifungal activity against Candida lusitaniae 2446/I after 24 hrs by microdilution method; type: functional; outline: as §1
Clavispora lusitaniae [15] = assay: Antifungal activity against Candida lusitaniae 2446/I after 48 hrs by microdilution method; type: functional; outline: as §1
Trichosporon beigelii [16] = assay: Antifungal activity against Trichosporon beigelii 1188 after 24 hrs by microdilution method; type: functional; settings: Trichosporon beigelii, 1188, 24 h; outline: as §1
Trichosporon beigelii [17] = assay: Antifungal activity against Trichosporon beigelii 1188 after 48 hrs by microdilution method; type: functional; settings: Trichosporon beigelii, 1188, 48 h; outline: as §1
Aspergillus fumigatus [18] = assay: Antifungal activity against Aspergillus fumigatus 231 after 24 hrs by microdilution method; type: functional; settings: Aspergillus fumigatus, 231, 24 h
Outline: (§2)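 Filamentous strains held on Sabouraud dextrose agar. NCCLS M27-A broth microdilution in RPMI 1640 with L-glutamine and 0.165 M MOPS, pH 7.0. DMSO diluent ≤2% final; twofold dilutions 500–0.48. Inoculum 5 × 10³ ± 0.2 cfu mL⁻¹ final.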

Aspergillus fumigatus [19] = assay: Antifungal activity against Aspergillus fumigatus 231 after 48 hrs by microdilution method; type: functional; settings: Aspergillus fumigatus, 231, 48 h; outline: as §2
Lichtheimia corymbifera [20] = assay: Antifungal activity against Absidia corymbifera 272 after 24 hrs by microdilution method; type: functional; settings: Lichtheimia corymbifera, 272, 24 h; outline: as §2
Lichtheimia corymbifera [21] = assay: Antifungal activity against Absidia corymbifera 272 after 48 hrs by microdilution method; type: functional; settings: Lichtheimia corymbifera, 272, 48 h; outline: as §2
[22] = tested on: Trichophyton mentagrophytes; assay: Antifungal activity against Trichophyton mentagrophytes 445 after 72 hrs by microdilution method; type: functional; settings: Trichophyton mentagrophytes, 445, 72 h
Outline: (§3)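 Dermatophyte held on Sabouraud dextrose agar. M27-A microdilution in MOPS-buffered (0.165 M, pH 7.0) RPMI 1640 with L-glutamine. DMSO ≤2% final; twofold dilutions 500–0.48. Inoculum 5 × 10³ ± 0.2 cfu mL⁻¹ final. Incubated at 35 °C; MIC read visually at 72 and 120 h as 80% inhibition of control growth; determined twice in duplicate.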

[23] = tested on: Trichophyton mentagrophytes; assay: Antifungal activity against Trichophyton mentagrophytes 445 after 120 hrs by microdilution method; type: functional; settings: Trichophyton mentagrophytes, 445, 120 h; outline: as §3
L1210 = assay: Cytostatic activity against mouse L1210 cells after 72 hrs by XTT assay; type: functional, cell-based; settings: Mus musculus, L1210, 72 h; read-out: IC50
Outline: (§4)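 Leukemia cells (L1210 ATCC CCL 219, CCRF-CEM ATCC CCL 119, HL-60 ATCC CCL 240) grown in 24-well plates in RPMI 1640 with fetal calf serum. Growth assessed 72 h after drug addition. Viability measured by XTT spectrophotometric assay; potency given as IC50.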

HL-60 = assay: Cytostatic activity against human HL60 cells after 72 hrs by XTT assay; type: functional, cell-based; settings: Homo sapiens, HL-60, 72 h; read-out: IC50; outline: as §4
CCRF-CEM [24] = assay: Cytostatic activity against human CCRF-CEM cells after 72 hrs by XTT assay; type: functional, cell-based; settings: Homo sapiens, CCRF-CEM, 72 h; read-out: IC50; outline: as §4
CCRF-CEM [25] = assay: Cell cycle arrest in human CCRF-CEM cells assessed as increase in accumulation at G1 phase at 2.5 umol/L after 72 hrs by FACS analysis; type: functional, cell-based
Outline: (§5)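 CCRF-CEM cells cultured with compound at 2.5 µmol/L. At the 72 h growth endpoint, cells ethanol-fixed and stained with propidium iodide in RNase A-containing buffer. Cell-cycle distribution analysed by flow cytometry against untreated control cells.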

CCRF-CEM [26] = assay: Cell cycle arrest in human CCRF-CEM cells assessed as increase in accumulation at S phase at 2.5 umol/L after 72 hrs by FACS analysis; type: functional, cell-based; outline: as §5
CCRF-CEM [27] = assay: Cell cycle arrest in human CCRF-CEM cells assessed as decrease in accumulation at G2/M phase at 2.5 umol/L after 72 hrs by FACS analysis; type: functional, cell-based; outline: as §5
CCRF-CEM [28] = assay: Induction of apoptosis in human CCRF-CEM cells assessed as necrotic cells at 2.5 umol/L after 72 hrs by annexin-V FITC staining-based flow cytometry; type: functional
Outline: (§6)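 CCRF-CEM cells grown with compound at 2.5 µmol/L alongside untreated controls. Apoptotic and necrotic populations detected by flow cytometry using an Annexin V-FITC apoptosis kit, following the manufacturer's protocol.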

CCRF-CEM [29] = assay: Induction of apoptosis in human CCRF-CEM cells assessed as loss of cellular plasma membrane integrity at 2.5 umol/L after 72 hrs by annexin-V FITC staining-based flow cytometry; type: functional, cell-based; outline: as §6
CCRF-CEM [30] = assay: Induction of apoptosis in human CCRF-CEM cells assessed as loss of cellular […] membrane integrity at 2.5 umol/L after 72 hrs by annexin-V FITC staining-based flow cytometry; type: functional, cell-based; outline: as §6
Candida albicans [31] = assay: Antifungal activity against Candida albicans ATCC 44859 after 24 hrs by microdilution method; type: functional; settings: ATCC 44859, 24 h; outline: as §1
HeLa S3 = assay: Cytostatic activity against human HeLaS3 cells after 48 hrs by XTT assay; settings: Homo sapiens, HeLa S3, 48 h; read-out: IC50

MIC80 (Candida albicans [1]): 1.95 µM (≈ 0.49 µg/mL) | MIC80 (Candida albicans [2]): 3.9 µM (≈ 0.979 µg/mL) | MIC80 (Candida albicans [3]): 7.81 µM (≈ 1.96 µg/mL) | MIC80 (Candida parapsilosis [4]): 7.81 µM (≈ 1.96 µg/mL) | MIC80 (Candida parapsilosis [5]): 15.6 µM (≈ 3.92 µg/mL) | MIC80 (Pichia kudriavzevii [6]): 7.81 µM (≈ 1.96 µg/mL) | MIC80 (Pichia kudriavzevii [7]): 7.81 µM (≈ 1.96 µg/mL) | MIC80 (Pichia kudriavzevii [8]): 7.81 µM (≈ 1.96 µg/mL) | MIC80 (Pichia kudriavzevii [9]): 7.81 µM (≈ 1.96 µg/mL) | MIC80 (Candida tropicalis [10]): 7.81 µM (≈ 1.96 µg/mL) | MIC80 (Candida tropicalis [11]): 15.6 µM (≈ 3.92 µg/mL) | MIC80 (Nakaseomyces glabratus [12]): 1.95 µM (≈ 0.49 µg/mL) | MIC80 (Nakaseomyces glabratus [13]): 1.95 µM (≈ 0.49 µg/mL) | MIC80 (Clavispora lusitaniae [14]): 7.81 µM (≈ 1.96 µg/mL) | MIC80 (Clavispora lusitaniae [15]): 15.6 µM (≈ 3.92 µg/mL) | MIC80 (Trichosporon beigelii [16]): 3.9 µM (≈ 0.979 µg/mL) | MIC80 (Trichosporon beigelii [17]): 15.6 µM (≈ 3.92 µg/mL) | MIC80 (Aspergillus fumigatus [18]): 1.95 µM (≈ 0.49 µg/mL) | MIC80 (Aspergillus fumigatus [19]): 7.81 µM (≈ 1.96 µg/mL) | MIC80 (Lichtheimia corymbifera [20]): 31.2 µM (≈ 7.85 µg/mL) | MIC80 (Lichtheimia corymbifera [21]): 125 µM (≈ 31.4 µg/mL) | MIC80 [22]: 1.95 µM (≈ 0.49 µg/mL) | MIC80 [23]: 3.9 µM (≈ 0.979 µg/mL) | IC50 (L1210): 21 µM | IC50 (HL-60): 18 µM | IC50 (CCRF-CEM [24]): 2520 nM | MIC80 (Candida albicans [31]): 0.49 µM (≈ 0.123 µg/mL) | IC50 (HeLa S3): 2090 nM
SMILES: C=C1C=C(c2ccc(Br)cc2)C(=O)O1
Activity (CCRF-CEM [25]): Active | Activity (CCRF-CEM [26]): Active | Activity (CCRF-CEM [27]): Active | Activity (CCRF-CEM [28]): > 80% | Activity (CCRF-CEM [29]): Active | Activity (CCRF-CEM [30]): Active
